Data from ChEMBL document CHEMBL1806428, “Design and synthesis of spiro derivatives of parthenin as novel anti-cancer agents” (Eur J Med Chem, 2011).
Where “and” joins values, the source holds several entries; their conditions need not be identical. Equal entries are not always repeated.

How the values were obtained:
[1] = system: SW-620; assay: Cytotoxicity against human SW620 cells assessed as cell growth after 48 hrs by sulforhodamine B assay; type: functional, cell-based
Method in brief: (§1)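 Log-phase cells seeded at 10^4/well and allowed to attach for 24 h at 37 °C, 5% CO2. Exposed for 48 h to 0.1–100 (1:10 serial dilutions), four replicate wells per condition. Fixed with cold 50% TCA for 1 h at 4 °C, stained with sulforhodamine B, dye dissolved in Tris, OD read at 540 nm. Blank-subtracted growth expressed relative to untreated cells (100%); IC50 reported.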

[2] = system: DU-145; assay: Cytotoxicity against human DU145 cells assessed as cell growth after 48 hrs by sulforhodamine B assay; type: functional, cell-based; method in brief: as §1
[3] = system: PC-3; assay: Cytotoxicity against human PC3 cells assessed as cell growth after 48 hrs by sulforhodamine B assay; type: functional, cell-based; method in brief: as §1
[4] = Partition coefficient, log P of the compound; type: physicochemical; settings: octanol/water

Compound | logP [4] | IC50 ([1]; Homo sapiens, SW-620, 48 h) | IC50 ([1]; sw-620) | IC50 ([2]; Homo sapiens, DU-145, 48 h) | IC50 ([2]; du-145) | IC50 ([3]; Homo sapiens, PC-3, 48 h) | IC50 ([3]; pc-3)
C[C@H]1CC[C@@H]2[C@@H](OC(=O)[C@]23CC(c2ccc(Cl)cc2)N(c2ccccc2)O3)[C@]2(C)C(=O)C=C[C@@]12O (some centres undefined) |  | 7.5 µM | 5.1 µM | 7 µM | 6 µM | 7.8 µM | 12 µM
C[C@H]1CC[C@@H]2[C@@H](OC(=O)[C@]23CN3c2ccccc2)[C@]2(C)C(=O)C=C[C@@]12O | 1.38 | 87.7 µM |  | 31.4 µM |  | 10.6 µM | 
C[C@H]1CC[C@@H]2[C@@H](OC(=O)[C@]23CC(c2cccc(F)c2)N(c2ccccc2)O3)[C@]2(C)C(=O)C=C[C@@]12O (some centres undefined) |  | 4.8 µM | 5.1 µM | 5 µM | 8.1 µM | 4.8 µM | 9 µM
Cc1ccccc1C1=NO[C@]2(C1)C(=O)O[C@@H]1[C@H]2CC[C@H](C)[C@]2(O)C=CC(=O)[C@@]12C | 1.86 | 5 µM |  | 12 µM |  | 10 µM | 
C[C@H]1CC[C@@H]2[C@@H](OC(=O)[C@]23CC(c2ccccc2F)=NO3)[C@]2(C)C(=O)C=C[C@@]12O | 1.57 | 11 µM |  | 24 µM |  | 8.2 µM | 
Cc1ccc(C2C[C@@]3(ON2c2ccccc2)C(=O)O[C@@H]2[C@H]3CC[C@H](C)[C@]3(O)C=CC(=O)[C@@]23C)cc1 (some centres undefined) |  | 8.7 µM | 9 µM | 8.1 µM | 6.3 µM | 8.5 µM | 9.1 µM
COc1ccc(C2C[C@@]3(ON2c2ccccc2)C(=O)O[C@@H]2[C@H]3CC[C@H](C)[C@]3(O)C=CC(=O)[C@@]23C)cc1 (some centres undefined) |  | 7.3 µM | 4.2 µM | 6.4 µM | 7.1 µM | 5.7 µM | 6 µM
C[C@H]1CC[C@@H]2[C@@H](OC(=O)[C@]23CC(c2ccc(F)cc2)N(c2ccccc2)O3)[C@]2(C)C(=O)C=C[C@@]12O (some centres undefined) |  | 7.3 µM | 6 µM | 6.4 µM | 5 µM |  | 5.7 µM and 12 µM
C[C@H]1CC[C@@H]2[C@@H](OC(=O)[C@]23CC(c2c(Cl)cccc2Cl)N(c2ccccc2)O3)[C@]2(C)C(=O)C=C[C@@]12O (some centres undefined) |  | 3 µM | 5 µM | 9 µM | 6.3 µM | 2.4 µM | 4.2 µM
C[C@H]1CC[C@@H]2[C@@H](OC(=O)[C@]23CC(c2cccc(Cl)c2)N(c2ccccc2)O3)[C@]2(C)C(=O)C=C[C@@]12O (some centres undefined) |  | 6.1 µM | 10.5 µM | 7.4 µM | 6 µM | 8.2 µM | 12 µM
C[C@H]1CC[C@@H]2[C@@H](OC(=O)[C@]23CC(c2c(F)c(F)c(F)c(F)c2F)N(c2ccccc2)O3)[C@]2(C)C(=O)C=C[C@@]12O (some centres undefined) |  | 3 µM | 5.5 µM | 9.3 µM | 6.1 µM | 5.6 µM | 5 µM
C[C@H]1CC[C@@H]2[C@@H](OC(=O)[C@]23CC(c2ccccc2F)N(c2ccccc2)O3)[C@]2(C)C(=O)C=C[C@@]12O (some centres undefined) |  | 9 µM | 10.2 µM | 4.1 µM | 6 µM | 2.7 µM | 2.5 µM
C[C@H]1CC[C@@H]2[C@@H](OC(=O)[C@]23CC(c2c(F)cccc2F)N(c2ccccc2)O3)[C@]2(C)C(=O)C=C[C@@]12O (some centres undefined) |  | 5 µM | 7.2 µM | 12 µM | 9 µM | 2.5 µM | 2.3 µM
C[C@H]1CC[C@@H]2[C@@H](OC(=O)[C@]23CC(c2ccc([N+](=O)[O-])cc2)N(c2ccccc2)O3)[C@]2(C)C(=O)C=C[C@@]12O (some centres undefined) |  | 5.7 µM | 5.1 µM | 5.6 µM | 6 µM | 8.4 µM | 9.3 µM
C[C@H]1CC[C@@H]2[C@@H](OC(=O)[C@]23CC(c2ccccc2)N(c2ccccc2)O3)[C@]2(C)C(=O)C=C[C@@]12O (some centres undefined) |  | 5.3 µM | 6 µM | 5.6 µM | 6.5 µM | 5.7 µM | 9 µM
COc1cccc(C2C[C@@]3(ON2c2ccccc2)C(=O)O[C@@H]2[C@H]3CC[C@H](C)[C@]3(O)C=CC(=O)[C@@]23C)c1 (some centres undefined) |  | 7.5 µM | 6.6 µM | 10 µM | 11 µM | 12 µM | 9 µM
C[C@H]1CC[C@@H]2[C@@H](OC(=O)[C@]23CC(c2ccc(C#N)cc2)N(c2ccccc2)O3)[C@]2(C)C(=O)C=C[C@@]12O (some centres undefined) |  | 4.8 µM | 5 µM | 5 µM | 7 µM | 4.8 µM | 9.1 µM
C[C@H]1CC[C@@H]2[C@@H](OC(=O)[C@]23CC(c2ccc(Br)cc2)N(c2ccccc2)O3)[C@]2(C)C(=O)C=C[C@@]12O (some centres undefined) |  | 6.7 µM | 8.1 µM | 5.3 µM | 4.2 µM |  | 5.8 µM and 2.3 µM
COc1ccc(C2C[C@@]3(ON2c2ccccc2)C(=O)O[C@@H]2[C@H]3CC[C@H](C)[C@]3(O)C=CC(=O)[C@@]23C)cc1Br (some centres undefined) |  | 6.8 µM | 9 µM | 6.3 µM | 5.4 µM | 5.7 µM | 8.1 µM
C[C@H]1CC[C@@H]2[C@@H](OC(=O)[C@]23CC(c2ccccc2Cl)N(c2ccccc2)O3)[C@]2(C)C(=O)C=C[C@@]12O (some centres undefined) |  | 5.5 µM | 9.2 µM | 6 µM | 4.1 µM | 3.5 µM | 6.3 µM
Cc1ccccc1C1C[C@@]2(ON1c1ccccc1)C(=O)O[C@@H]1[C@H]2CC[C@H](C)[C@]2(O)C=CC(=O)[C@@]12C (some centres undefined) |  | 12 µM | 9 µM | 4.5 µM | 5.1 µM | 15 µM | 
C[C@H]1CC[C@@H]2[C@@H](OC(=O)[C@]23CC(c2c(F)cccc2F)N(c2ccccc2)O3)[C@]2(C)C(=O)C=C[C@@]12O (mixture of isomers) | 3.42 |  |  |  |  |  | 

The next lines start with results.

logP [4] | Compound | IC50 ([1]; Homo sapiens, SW-620, 48 h) | IC50 ([1]; sw-620) | IC50 ([2]; Homo sapiens, DU-145, 48 h) | IC50 ([2]; du-145) | IC50 ([3]; Homo sapiens, PC-3, 48 h) | IC50 ([3]; pc-3)
3.35 | C[C@H]1CC[C@@H]2[C@@H](OC(=O)[C@]23CC(c2ccccc2F)N(c2ccccc2)O3)[C@]2(C)C(=O)C=C[C@@]12O (mixture of isomers) |  |  |  |  |  | 
3.87 | C[C@H]1CC[C@@H]2[C@@H](OC(=O)[C@]23CC(c2ccccc2Cl)N(c2ccccc2)O3)[C@]2(C)C(=O)C=C[C@@]12O (mixture of isomers) |  |  |  |  |  | 
3.87 | C[C@H]1CC[C@@H]2[C@@H](OC(=O)[C@]23CC(c2ccc(Cl)cc2)N(c2ccccc2)O3)[C@]2(C)C(=O)C=C[C@@]12O (mixture of isomers) |  |  |  |  |  | 
3.25 | COc1ccc(C2C[C@@]3(ON2c2ccccc2)C(=O)O[C@@H]2[C@H]3CC[C@H](C)[C@]3(O)C=CC(=O)[C@@]23C)cc1 (mixture of isomers) |  |  |  |  |  | 
2.22 | C[C@H]1CC[C@@H]2[C@@H](OC(=O)[C@]23CC(c2ccccc2Br)=NO3)[C@]2(C)C(=O)C=C[C@@]12O | 44 µM |  | 18 µM |  | 51 µM | 
3.15 | C[C@H]1CC[C@@H]2[C@@H](OC(=O)[C@]23CC(c2ccc([N+](=O)[O-])cc2)N(c2ccccc2)O3)[C@]2(C)C(=O)C=C[C@@]12O (mixture of isomers) |  |  |  |  |  | 
3.64 | Cc1ccccc1C1C[C@@]2(ON1c1ccccc1)C(=O)O[C@@H]1[C@H]2CC[C@H](C)[C@]2(O)C=CC(=O)[C@@]12C (mixture of isomers) |  |  |  |  |  | 
3.98 | COc1ccc(C2C[C@@]3(ON2c2ccccc2)C(=O)O[C@@H]2[C@H]3CC[C@H](C)[C@]3(O)C=CC(=O)[C@@]23C)cc1Br (mixture of isomers) |  |  |  |  |  | 
4.45 | C[C@H]1CC[C@@H]2[C@@H](OC(=O)[C@]23CC(c2c(Cl)cccc2Cl)N(c2ccccc2)O3)[C@]2(C)C(=O)C=C[C@@]12O (mixture of isomers) |  |  |  |  |  | 
3.72 | C[C@H]1CC[C@@H]2[C@@H](OC(=O)[C@]23CC(c2c(F)c(F)c(F)c(F)c2F)N(c2ccccc2)O3)[C@]2(C)C(=O)C=C[C@@]12O (mixture of isomers) |  |  |  |  |  | 
3.35 | C[C@H]1CC[C@@H]2[C@@H](OC(=O)[C@]23CC(c2ccc(F)cc2)N(c2ccccc2)O3)[C@]2(C)C(=O)C=C[C@@]12O (mixture of isomers) |  |  |  |  |  | 
2.94 | C[C@H]1CC[C@@H]2[C@@H](OC(=O)[C@]23CC(c2ccc(C#N)cc2)N(c2ccccc2)O3)[C@]2(C)C(=O)C=C[C@@]12O (mixture of isomers) |  |  |  |  |  | 
3.64 | Cc1ccc(C2C[C@@]3(ON2c2ccccc2)C(=O)O[C@@H]2[C@H]3CC[C@H](C)[C@]3(O)C=CC(=O)[C@@]23C)cc1 (mixture of isomers) |  |  |  |  |  | 
4 | C[C@H]1CC[C@@H]2[C@@H](OC(=O)[C@]23CC(c2ccc(Br)cc2)N(c2ccccc2)O3)[C@]2(C)C(=O)C=C[C@@]12O (mixture of isomers) |  |  |  |  |  | 
3.19 | C[C@H]1CC[C@@H]2[C@@H](OC(=O)[C@]23CC(c2ccccc2)N(c2ccccc2)O3)[C@]2(C)C(=O)C=C[C@@]12O (mixture of isomers) |  |  |  |  |  | 
3.25 | COc1cccc(C2C[C@@]3(ON2c2ccccc2)C(=O)O[C@@H]2[C@H]3CC[C@H](C)[C@]3(O)C=CC(=O)[C@@]23C)c1 (mixture of isomers) |  |  |  |  |  | 
3.35 | C[C@H]1CC[C@@H]2[C@@H](OC(=O)[C@]23CC(c2cccc(F)c2)N(c2ccccc2)O3)[C@]2(C)C(=O)C=C[C@@]12O (mixture of isomers) |  |  |  |  |  | 
3.87 | C[C@H]1CC[C@@H]2[C@@H](OC(=O)[C@]23CC(c2cccc(Cl)c2)N(c2ccccc2)O3)[C@]2(C)C(=O)C=C[C@@]12O (mixture of isomers) |  |  |  |  |  | 
